# Screening results as filed in PubChem BioAssay.
# A selection: hits, their analogues and other compounds. The true share with any hit is near 3.9%.
# tim10-1 inh – tim10-1 yeast growth inhibition. S. cerevisiae tim10-1 ts strain growth, BacTiter-Glo, 24 h. inhibition, % at 20 µM. 330,000 tested, 2.2% active. AID 463190;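 active = inhibition of at least 40%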;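 note: mutant grown at 25 °C; 0% = DMSO wells with yeast and 100% = wells holding no yeast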
# UPR XBP1 act – adaptive UPR (XBP1) activation | CHO-XBP1 luciferase reporter, IRE1-XBP1 UPR activation, luminescence; percent of tunicamycin response, DMSO as zero | AID 463104 | 330,000 tested, 0.33% active | activation, % at 20 µM;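 active = versus positive control, 20 µM dose yields 30% or more activation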;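 note: 100% = tunicamycin at 10 µg/mL and 0% = DMSO only wells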
#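 incubation = overnight seeding at 37 °C, 6 h compound treatment at 37 °C | assay system = CHO-XBP1 cells stably carrying IRE1-XBP1-driven luciferase reporter | input = 1000 cells per well | detection = luciferase luminescence | dosing = single point, 20 µM final compound, 1% DMSO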
# tim23-1 inh – inhibits growth of tim23-1 mutant yeast | S. cerevisiae tim23-1 growth, BacTiter-Glo luminescence, 24 h | inhibition, % at 20 µM | 330,000 tested, 1.3% active;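 active = growth inhibition of the mutant yeast at or above 50%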;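 note: temperature-sensitive mutant grown at 25 °C; plate controls were DMSO-treated mutant yeast for no effect and medium wells lacking yeast for full effect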
# CHOP UPR activ – activators of apoptotic arm of unfolded protein response (CHOP) | CHO-CHOP luciferase reporter, UPR activation, luminescence; percent of tunicamycin response over DMSO baseline | activation, % at 10 µM | 330,000 tested, 0.34% active | AID 449763;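 active = at 10 µM dose, activation of 40% or more, normalized to positive control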;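 note: 100% = tunicamycin at 10 µg/mL and 0% = DMSO alone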
#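 assay system = CHO CHOP reporter cells | amount = 500 CHO-CHOP cells per well | buffer or medium = F12 with 10% FBS | incubation = 16-18 h cell attachment, then 6 h compound exposure, 37 °C | detection = luminescence read with Steady-Glo | read-out = percent activation relative to tunicamycin control | controls = tunicamycin high control, DMSO low control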
# TIM10 inh – TIM10 yeast growth inhibition. S. cerevisiae TIM10 strain growth, BacTiter-Glo luminescence, 24 h. inhibition, % at 10 µM. 330,000 tested, 1.4% active. AID 463195;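 active = inhibition of 40% or more at the single tested concentration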;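 note: wild-type TIM10 isogenic control strain grown at permissive 25 °C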
# tim10-1 confirm – tim10-1 yeast growth inhibition, confirmed | shares compounds with tim10-1 inh | S. cerevisiae tim10-1 ts strain growth, BacTiter-Glo, 24 h | inhibition, % at 20 µM | 7,400 tested, 56% active;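 active = inhibition of yeast growth at or above a set limit in either of two repeat tests at 20 µM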;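 note: tim10-1 mutant grown at permissive 25 °C to find synthetic lethal compounds; 0% = DMSO yeast wells and 100% = medium wells without yeast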
# TIM10 conf – TIM10 yeast growth inhibition, confirmed; shares compounds with TIM10 inh; S. cerevisiae tim10 strain growth, BacTiter-Glo luminescence, 24 h; inhibition, % at 10 µM; 4,600 tested, 63% active;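 active = inhibition of yeast growth at or above a set limit in either of two replicates at 10 µM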;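 note: this counterscreen used the strain with wild-type TIM10; 0% = yeast with DMSO and 100% = medium wells lacking yeast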
# tim23-1 confirm – tim23-1 yeast growth inhibition, confirmed; 4,400 tested, 83% active; S. cerevisiae tim23-1 growth, BacTiter-Glo luminescence, 24 h; inhibition, % at 20 µM; shares compounds with tim23-1 inh;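 active = inhibition above about 39% in either of two replicate wells at 20 µM, limit read from the data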;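 note: temperature-sensitive tim23-1 mutant grown at 25 °C; 0% = DMSO wells with yeast and 100% = medium wells without yeast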
# Numbers without * were called inactive; x = not tested or not shown.
SMILES,tim10-1 inh,UPR XBP1 act,tim23-1 inh,CHOP UPR activ,TIM10 inh,tim10-1 confirm,TIM10 conf,tim23-1 confirm
Cc1cc(C)c2sc(NC(=O)C3=COCCO3)nc2c1,44.9*,-2.5,53.1*,1.5,42.7*,35.2*,30.6,40.1*
COc1ccc2nc(NC(=O)c3ccoc3C)sc2c1,58.1*,-3.2,55.1*,-0.7,46.5*,59.1*,31.8*,61.1*
COc1ccc(/C=N/n2c(C3CCCCC3)n[nH]c2=S)c(OC)c1,40.5*,1.5,58.3*,-1.3,28.7,19.8,x,48.4*
C/C(=N\NC(=S)Nc1cc(S(=O)(=O)N2CCOCC2)ccc1Cl)c1ccccc1F,40.5*,-4.9,60.9*,-2.5,43.7*,36.6*,-9.3,42.0*
CCCCNC(=O)/C(=C\c1ccc([N+](=O)[O-])o1)NC(=O)c1ccccc1,37.9,-1.4,32.1,0.0,27.9,x,x,x
CSc1nc2ccc(NS(=O)(=O)c3c(Cl)cccc3Cl)cc2s1,42.6*,-0.7,51.9*,1.0,35.4,29.8*,x,56.6*
COc1cccc(N2C(=O)Nc3ccc(Br)cc3C2(O)C(=O)NCCN(C)C)c1 (stereo not drawn),6.8,-5.5,6.9,-0.2,-19.2,x,x,x
COC(=O)c1sc2nc(C)cc(C)c2c1N,15.4,-2.6,23.3,1.9,-9.5,x,x,x
COc1cc(C(=O)OC(C)CN2C(C)CCCC2C)cc(OC)c1OC (stereo not drawn),-9.3,-2.2,-11.2,1.7,-1.2,x,x,x
COc1ccc(COC(=O)c2sc3nc4n(c(=O)c3c2C)CCC4)cc1,24.6,-1.7,19.2,-0.3,4.1,x,x,x
